Experimental data taken from ChEMBL document CHEMBL3603837, “Indole Glucocorticoid Receptor Antagonists Active in a Model of Dyslipidemia Act via a Unique Association with an Agonist Binding Site” (J Med Chem, 2015).
Calls of active or inactive are those of the source. The rule behind the calls is not given here.

What was measured:
Glucocorticoid receptor [1] = biological target: T1, Glucocorticoid receptor (Rattus norvegicus, UniProt P06536); assay: Antagonist activity against glucocorticoid receptor in rat H4-IIE cells assessed as inhibition of dexamethasone-induced receptor transactivation pre-incubated for 1 hr before dexamethasone addition and measured 24 hrs post dexamethasone stimulation by tyrosine aminotransferase enzyme assay; format: cell-based
T1 sequence (P06536 whole entry): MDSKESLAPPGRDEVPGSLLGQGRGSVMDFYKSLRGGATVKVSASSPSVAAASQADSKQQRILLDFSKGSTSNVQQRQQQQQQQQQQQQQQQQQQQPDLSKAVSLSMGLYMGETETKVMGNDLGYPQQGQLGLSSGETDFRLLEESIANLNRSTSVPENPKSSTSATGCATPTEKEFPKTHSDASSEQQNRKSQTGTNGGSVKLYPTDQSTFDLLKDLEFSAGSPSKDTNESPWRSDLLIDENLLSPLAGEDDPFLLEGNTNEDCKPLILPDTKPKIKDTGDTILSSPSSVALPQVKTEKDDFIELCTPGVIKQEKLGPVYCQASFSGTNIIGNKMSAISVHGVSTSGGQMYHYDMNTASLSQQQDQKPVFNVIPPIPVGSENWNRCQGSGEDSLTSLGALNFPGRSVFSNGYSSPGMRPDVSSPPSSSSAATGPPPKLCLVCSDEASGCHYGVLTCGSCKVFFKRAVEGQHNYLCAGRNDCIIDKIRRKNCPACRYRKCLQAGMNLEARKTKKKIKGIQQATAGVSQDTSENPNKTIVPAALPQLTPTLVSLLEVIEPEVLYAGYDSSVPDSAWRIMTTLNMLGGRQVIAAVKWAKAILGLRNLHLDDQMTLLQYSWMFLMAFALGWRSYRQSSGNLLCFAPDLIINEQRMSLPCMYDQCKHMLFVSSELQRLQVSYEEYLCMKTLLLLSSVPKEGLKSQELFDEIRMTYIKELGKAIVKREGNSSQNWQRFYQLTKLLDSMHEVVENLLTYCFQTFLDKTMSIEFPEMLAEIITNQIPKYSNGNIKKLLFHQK

Glucocorticoid receptor [2] = biological target: T2, Glucocorticoid receptor (Homo sapiens, UniProt P04150); assay: Displacement of [3H]-dexamethasone from human glucocorticoid receptor expressed in HEK293 cells by scintillation counting based radioligand competition binding assay; format: cell-based
T2 sequence (P04150 whole entry): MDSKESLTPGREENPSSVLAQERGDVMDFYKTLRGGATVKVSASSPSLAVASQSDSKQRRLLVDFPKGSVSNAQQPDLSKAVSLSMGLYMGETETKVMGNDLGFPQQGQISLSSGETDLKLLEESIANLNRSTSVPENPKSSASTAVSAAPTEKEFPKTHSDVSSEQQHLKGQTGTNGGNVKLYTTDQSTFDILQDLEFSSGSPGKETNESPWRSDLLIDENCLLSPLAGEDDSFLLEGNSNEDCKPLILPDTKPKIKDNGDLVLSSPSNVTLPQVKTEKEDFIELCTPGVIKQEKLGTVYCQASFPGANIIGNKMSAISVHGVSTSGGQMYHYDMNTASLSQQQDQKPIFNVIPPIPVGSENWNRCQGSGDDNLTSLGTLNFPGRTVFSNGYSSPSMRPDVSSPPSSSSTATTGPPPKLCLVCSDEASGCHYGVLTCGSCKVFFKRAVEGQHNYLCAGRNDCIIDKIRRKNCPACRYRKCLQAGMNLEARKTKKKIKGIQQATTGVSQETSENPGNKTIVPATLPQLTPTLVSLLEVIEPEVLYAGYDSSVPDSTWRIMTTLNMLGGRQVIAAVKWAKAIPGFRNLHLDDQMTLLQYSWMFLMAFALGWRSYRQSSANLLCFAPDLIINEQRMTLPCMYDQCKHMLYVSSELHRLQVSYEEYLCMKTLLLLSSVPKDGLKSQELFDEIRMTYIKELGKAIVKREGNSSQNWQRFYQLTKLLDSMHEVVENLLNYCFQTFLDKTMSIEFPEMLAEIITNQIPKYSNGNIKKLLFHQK

[3] = biological target: T3, Glucocorticoid receptor (Homo sapiens) (UniProt P04150); assay: Agonist activity at glucocorticoid receptor (unknown origin) expressed in HEK293 cells by GRE-dependent luciferase reporter gene assay; format: cell-based
T3 sequence (whole entry): T2 sequence (P04150 whole entry)

Androgen receptor = biological target: T4, Androgen receptor (Homo sapiens, UniProt P10275); assay: biochemical
T4 sequence (P10275 whole entry): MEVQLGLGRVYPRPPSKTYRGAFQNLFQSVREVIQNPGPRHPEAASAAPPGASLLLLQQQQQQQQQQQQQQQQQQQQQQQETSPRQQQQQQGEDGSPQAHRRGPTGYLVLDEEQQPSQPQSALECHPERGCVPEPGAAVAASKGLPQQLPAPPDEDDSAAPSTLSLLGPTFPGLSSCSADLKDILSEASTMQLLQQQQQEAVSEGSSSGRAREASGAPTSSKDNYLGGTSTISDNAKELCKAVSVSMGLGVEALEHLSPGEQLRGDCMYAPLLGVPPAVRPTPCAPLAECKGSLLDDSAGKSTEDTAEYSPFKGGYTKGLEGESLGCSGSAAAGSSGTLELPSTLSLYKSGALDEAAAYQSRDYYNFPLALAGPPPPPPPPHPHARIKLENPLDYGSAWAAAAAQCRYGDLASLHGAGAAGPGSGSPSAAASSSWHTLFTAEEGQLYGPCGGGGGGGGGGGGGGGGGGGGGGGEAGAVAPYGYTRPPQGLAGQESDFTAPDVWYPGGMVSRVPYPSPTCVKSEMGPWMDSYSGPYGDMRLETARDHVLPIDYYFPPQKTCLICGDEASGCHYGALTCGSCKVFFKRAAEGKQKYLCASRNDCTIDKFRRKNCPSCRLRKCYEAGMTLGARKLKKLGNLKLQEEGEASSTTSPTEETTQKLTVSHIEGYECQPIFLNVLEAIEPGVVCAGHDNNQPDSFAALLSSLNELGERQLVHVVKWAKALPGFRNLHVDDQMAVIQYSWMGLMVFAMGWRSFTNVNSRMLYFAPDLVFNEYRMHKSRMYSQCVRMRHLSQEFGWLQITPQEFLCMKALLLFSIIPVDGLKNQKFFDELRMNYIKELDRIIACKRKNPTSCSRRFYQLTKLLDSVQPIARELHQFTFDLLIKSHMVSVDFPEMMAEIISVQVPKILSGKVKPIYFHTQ

Glucocorticoid receptor [4] = biological target: T2, Glucocorticoid receptor; assay: Antagonist activity against glucocorticoid receptor (unknown origin) expressed in HEK293 cells by GRE-dependent luciferase reporter gene assay; format: cell-based
[5] = biological target: T5, Glucocorticoid receptor (Rattus norvegicus) (UniProt P06536); assay: Agonist activity at glucocorticoid receptor in rat H4-IIE cells assessed as receptor transactivation incubated for 24 hrs by tyrosine aminotransferase enzyme assay; format: cell-based
T5 sequence (whole entry): T1 sequence (P06536 whole entry)
Procedure, shortened: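 Rat hepatoma H4IIEC3 cells grown in DMEM with 10% FBS, plated at 100000 cells/well overnight at 37 °C, 5% CO2, then switched to DMEM/F12 with 5% CS-FBS for 24 h. Test compounds at about 0.09 nM–25 μM for 24 h. Lysates given TAT substrate (4.74 mM L-tyrosine, 13.3 mM α-ketoglutarate, pH 7.6) for 2 h at 37 °C, then KOH. A340 read against a standard curve; EC50 from four-parameter logistic fit.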

SMILES	IC50 (Glucocorticoid receptor [1]) [nM]	Ki (Glucocorticoid receptor [2]) [nM]	Activity [3]	Ki (Androgen receptor) [nM]	IC50 (Glucocorticoid receptor [4]) [nM]	Activity [5]
COc1cc(F)ccc1-c1c(C)[nH]c2c(NS(C)(=O)=O)cc(F)cc12	63.4	1.32	inactive	1130	22	inactive
COc1ccc(F)cc1-c1c(-c2ccccc2)[nH]c2c(NS(C)(=O)=O)cccc12		53.7		905		
CS(=O)(=O)Nc1cccc2cc[nH]c12		50		355		
COc1cc(NS(C)(=O)=O)c2[nH]c(C)c(-c3ccccc3)c2c1		39.8		4060		
COc1cc(NS(C)(=O)=O)c2[nH]c(C)c(-c3cc(F)ccc3OC)c2c1		115		1120		
COc1ccc(Cl)cc1-c1c[nH]c2c(NS(C)(=O)=O)cccc12	1250	5.45	inactive	697	143	inactive
COc1cc(F)ccc1-c1c(CN(C)Cc2ccccc2)[nH]c2c(NS(C)(=O)=O)cc(C(C)C)cc12	10.6	1.22	inactive	232	2.76	inactive
COc1cc(F)ccc1-c1c(CN(C)Cc2ccccc2)[nH]c2c(N)cc(F)cc12				4140		
CS(=O)(=O)Nc1cccc2c(-c3ccc(F)cc3)c[nH]c12		94.6		496		
COc1cc(F)ccc1-c1c(CN(C)Cc2ccccc2)[nH]c2c(NS(C)(=O)=O)cc(C(C)(C)C)cc12	14.4			231		inactive
COc1cc(F)ccc1-c1c(Cc2ccccc2)[nH]c2c(NS(C)(=O)=O)cc(C(C)C)cc12	292	0.543	inactive	684	7.54	inactive
CS(=O)(=O)Nc1cccc2c(-c3cccc(Cl)c3)c[nH]c12	76	5.04		91	180	
COc1ccccc1-c1c[nH]c2c(NS(C)(=O)=O)cccc12	1180	3.06		401	235	
